Experimental data: ChEMBL document CHEMBL4004856, “Synthesis of new heterocyclic compounds based on pyrazolopyridine scaffold and evaluation of their neuroprotective potential in MPP+-induced neurodegeneration” (Eur J Med Chem, 2017)
Calls of active or inactive are those of the source. No cut-off for these calls is given here.

What was measured:
[1] = tested on: SH-SY5Y; assay: Cytotoxicity against human SH-SY5Y cells assessed as reduction in cell viability up to 20 uM up to 24 hrs by MTT assay; format: cell-based
Outline: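 SH-SY5Y cells in DMEM with 10% FBS and penicillin/streptomycin at 37°C, 5% CO2, seeded 2x10³ cells/well and left to adhere 24 h. Compounds (5, 10, 20 μM, in DMSO) were added for 3, 6 and 24 h. MTT was then added (0.5 mg/ml final) for 3 h, and formazan was dissolved in DMSO and read at 570/630 nm. Values are relative to vehicle control.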

[2] = tested on: SH-SY5Y; assay: Neuroprotective activity against MPP+-induced toxicity in human SH-SY5Y cells assessed as ratio of Bcl2 to beta-actin protein expression level at 5 uM preincubated for 1 hr followed by MPP+ addition measured up to 12 hrs by Western blot method (reference value: 2.84 +/- 0.02); format: functional
Outline: (§1)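 SH-SY5Y cells seeded 5x10⁵/well and left to adhere 24 h. Compounds (1 or 5 μM) were added 1 h before 2 mM MPP⁺ for 12 h. Lysates in RIPA-type buffer; 10 μg protein run on 10% SDS gels and blotted to PVDF. Blots were probed with rabbit anti-bax, Bcl-2, Bcl-xl or caspase-3 (cleaved p17/p19) antibodies and detected by chemiluminescence. Densitometry was normalised to β-actin. Mean ± SD, n = 3.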

[3] = tested on: SH-SY5Y; assay: Neuroprotective activity against MPP+-induced toxicity in human SH-SY5Y cells assessed as increase in cell viability at 10 to 20 uM preincubated for 1 hr followed by MPP+ addition measured up to 24 hrs by MTT assay relative to control; format: functional
Outline: (§2)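 SH-SY5Y cells seeded 2x10³/well and left to adhere 24 h. Compounds (5–20 μM, DMSO) were added 1 h before 2 mM MPP⁺ for 24 h at 37°C, 5% CO2. Viability was read by MTT (0.5 mg/ml final, 3 h), DMSO solubilisation and absorbance at 570/630 nm, expressed as % of vehicle control. Mean ± SD, n = 5.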

[4] = tested on: SH-SY5Y; assay: Neuroprotective activity against MPP+-induced toxicity in human SH-SY5Y cells assessed as ratio of Bax to beta-actin protein expression level at 5 uM preincubated for 1 hr followed by MPP+ addition measured up to 12 hrs by Western blot method (reference value: 1.26); format: functional; outline: as §1
[5] = tested on: SH-SY5Y; assay: Neuroprotective activity against MPP+-induced toxicity in human SH-SY5Y cells assessed as decrease in Bax protein expression level preincubated for 1 hr followed by MPP+ addition measured up to 12 hrs by Western blot method; format: functional, cell-based; outline: as §1
[6] = tested on: SH-SY5Y; assay: Neuroprotective activity against MPP+-induced toxicity in human SH-SY5Y cells assessed as increase in cell viability preincubated for 1 hr followed by MPP+ addition measured up to 24 hrs by MTT assay; format: functional, cell-based; outline: as §2
[7] = tested on: SH-SY5Y; assay: Neuroprotective activity against MPP+-induced toxicity in human SH-SY5Y cells assessed as decrease in caspase-3 activation at 1 uM preincubated for 1 hr followed by MPP+ addition measured up to 12 hrs by Western blot method; format: functional, cell-based; outline: as §1
[8] = tested on: SH-SY5Y; assay: Neuroprotective activity against MPP+-induced toxicity in human SH-SY5Y cells assessed as increase in Bcl-xl protein level at 1 uM preincubated for 1 hr followed by MPP+ addition measured up to 12 hrs by Western blot method; format: functional, cell-based; outline: as §1
[9] = tested on: SH-SY5Y; assay: Neuroprotective activity against MPP+-induced toxicity in human SH-SY5Y cells assessed as increase in Bcl2 protein expression level preincubated for 1 hr followed by MPP+ addition measured up to 12 hrs by Western blot method
[10] = tested on: SH-SY5Y; assay: Neuroprotective activity against MPP+-induced toxicity in human SH-SY5Y cells assessed as increase in Bcl2 protein expression level at 1 uM preincubated for 1 hr followed by MPP+ addition measured up to 12 hrs by Western blot method
[11] = tested on: SH-SY5Y; assay: Neuroprotective activity against MPP+-induced toxicity in human SH-SY5Y cells assessed as ratio of Bax to beta-actin protein expression level at 1 uM preincubated for 1 hr followed by MPP+ addition measured up to 12 hrs by Western blot method (reference value: 1.26); format: functional; outline: as §1
[12] = tested on: SH-SY5Y; assay: Neuroprotective activity against MPP+-induced toxicity in human SH-SY5Y cells assessed as increase in cell viability at 5 uM preincubated for 1 hr followed by MPP+ addition measured up to 24 hrs by MTT assay relative to control; format: functional; outline: as §2
[13] = tested on: SH-SY5Y; assay: Neuroprotective activity against MPP+-induced toxicity in human SH-SY5Y cells assessed as decrease in caspase-3 activation at 5 uM preincubated for 1 hr followed by MPP+ addition measured up to 12 hrs by Western blot method; format: functional, cell-based; outline: as §1
[14] = tested on: SH-SY5Y; assay: Neuroprotective activity against MPP+-induced toxicity in human SH-SY5Y cells assessed as increase in Bcl-xl protein level by measuring ratio of Bcl-xl to beta actin level at 5 uM preincubated for 1 hr followed by MPP+ addition measured up to 12 hrs by Western blot method (reference value: 0.27 +/- 0.001); format: functional; outline: as §1
[15] = tested on: SH-SY5Y; assay: Neuroprotective activity against MPP+-induced toxicity in human SH-SY5Y cells assessed as increase in cell viability at 20 uM preincubated for 1 hr followed by MPP+ addition measured up to 24 hrs by MTT assay relative to control; format: functional; outline: as §2
[16] = tested on: SH-SY5Y; assay: Neuroprotective activity against MPP+-induced toxicity in human SH-SY5Y cells assessed as increase in cell viability at 5 to 10 uM preincubated for 1 hr followed by MPP+ addition measured up to 24 hrs by MTT assay relative to control; format: functional; outline: as §2

Row | Structure (SMILES) | Activity [1] | Ratio [2] | Activity [3] | Ratio [4] | Activity [5] | Activity [6] | Activity [7] | Activity [8] | Activity [9] | Activity [10] | Ratio [11] | Activity [12] | Activity [13] | Ratio [14] | Activity [15] | Activity [16]
1 | Cc1nc2c(c(C)nn2-c2ccccc2)c(C)c1-c1cccs1 | Non-Toxic | 4.33 | 10 - 20% | 0.49 - 1.03 | Dose-dependent effect | Dose-dependent effect | Active | Active | Dose-dependent effect | inactive | 0.76 | 20 - 30% | – | – | – | –
2 | Cc1nc2c(c(C)nn2-c2ccccc2)c(C)c1-c1ccc(C(F)(F)F)cc1 | Non-Toxic | 0.85 | 10 - 20% | 0.49 - 1.03 | Dose-dependent effect | Dose-dependent effect | Active | Active | Dose-dependent effect | inactive | 0.85 | 20 - 30% | inactive | 0.28 | – | –
3 | Cc1nc2c(c(C)nn2-c2ccccc2)c(C)c1-c1ccccc1 | Non-Toxic | – | 10 - 20% | – | – | Dose-dependent effect | – | – | – | – | – | 20 - 30% | – | – | – | –
4 | CCOC(=O)c1ccc(-c2c(C)nc3c(c(C)nn3-c3ccccc3)c2C)cc1 | Non-Toxic | – | 10 - 20% | – | – | Dose-dependent effect | – | – | – | – | – | 20 - 30% | – | – | – | –
5 | COc1ccc(-c2c(C)nc3c(c(C)nn3-c3ccccc3)c2C)cc1 | Non-Toxic | – | 10 - 20% | – | – | Dose-dependent effect | – | – | – | – | – | 20 - 30% | – | – | – | –
6 | Cc1nc2c(c(C)nn2-c2ccccc2)c(C)c1-c1ccc(F)nc1 | Non-Toxic | – | – | – | – | Dose-dependent effect | – | – | – | – | – | – | – | – | 10 - 20% | 20 - 30%
7 | Cc1nc2c(c(C)nn2-c2ccccc2)c(C)c1-c1ccc([N+](=O)[O-])cc1 | Non-Toxic | 3.22 | 10 - 20% | 0.49 - 1.03 | Dose-dependent effect | Dose-dependent effect | Active | Active | Dose-dependent effect | inactive | 0.75 | 20 - 30% | inactive | – | – | –
8 | Cc1cccc(-c2c(C)nc3c(c(C)nn3-c3ccccc3)c2C)c1 | Non-Toxic | – | 10 - 20% | – | – | Dose-dependent effect | – | – | – | – | – | 20 - 30% | – | – | – | –
9 | Cc1nc2c(c(C)nn2-c2ccccc2)c(C)c1-c1ccc(C=O)cc1 | Non-Toxic | 2.63 | 10 - 20% | 0.49 - 1.03 | Dose-dependent effect | Dose-dependent effect | Active | Active | Dose-dependent effect | inactive | 0.86 | 20 - 30% | Active | – | – | –
10 | Cc1nc2c(c(C)nn2-c2ccccc2)c(C)c1Br | Non-Toxic | – | 10 - 20% | – | – | Dose-dependent effect | – | – | – | – | – | 20 - 30% | – | – | – | –
11 | Cc1nc2c(c(C)nn2-c2ccccc2)c(C)c1-c1ccc(N(C)C)cc1 | Non-Toxic | – | 10 - 20% | – | – | Dose-dependent effect | – | – | – | – | – | 20 - 30% | – | – | – | –
12 | Cc1ccccc1-c1c(C)nc2c(c(C)nn2-c2ccccc2)c1C | Non-Toxic | – | 10 - 20% | – | – | Dose-dependent effect | – | – | – | – | – | 20 - 30% | – | – | – | –
13 | Cc1ccc(-c2c(C)nc3c(c(C)nn3-c3ccccc3)c2C)cc1 | Non-Toxic | 3.62 | 10 - 20% | 0.49 - 1.03 | Dose-dependent effect | Dose-dependent effect | Active | Active | Dose-dependent effect | inactive | 1.11 | 20 - 30% | Active | – | – | –
14 | Cc1nc2c(c(C)nn2-c2ccccc2)c(C)c1-c1cccc(C#N)c1 | Non-Toxic | – | 10 - 20% | – | – | Dose-dependent effect | – | – | – | – | – | 20 - 30% | – | – | – | –
15 | Cc1nc2c(c(C)nn2-c2ccccc2)c(C)c1-c1ccc(Cl)cc1 | Non-Toxic | 0.39 | – | 0.49 - 1.03 | Dose-dependent effect | Dose-dependent effect | Active | Active | Dose-dependent effect | inactive | 0.78 | – | – | – | 10 - 20% | 20 - 30%
